Columns and labels:
advanced solid tumors = assay: Tumor response by RECIST v1.0 / modified RECIST; format: in vivo, human
mTOR kinase = conditions: read-out: inhibition constant (Ki) mTOR kinase; cited from earlier work
[1] = Plasma pharmacokinetics in patients; format: in vivo, human; conditions: for half-life: human, plasma, po
Method in brief: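 Oral test compound was given as a single dose on day 1 (7-day run-in for terminal half-life), then QD from day 8. PPI cohort: rabeprazole 20 mg days 4-7, co-dosed day 8, intensive sampling day 8. Quantified by LC-MS/MS.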

[2] = in vitro; weakly basic molecule; cited from earlier work
[3] = tested on: phospho-AKT (pAKT) (S473) in platelet-rich plasma; assay: pAKT; format: in vivo, human
Method in brief: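 Patients took oral test compound QD on 21/28 or 28/28 schedules. Total AKT and pAKT (S473) were measured by Meso Scale Discovery immunoassay. Results are percent change in pAKT from baseline.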

[4] = tested on: xenograft cancer models with PI3K-mutant, PTEN-null, and KRAS-mutant cell lines; conditions: multiple xenograft models; cited from earlier work
[5] = tested on: tumor glucose uptake (FDG-PET); assay: FDG-PET tumor uptake; format: in vivo, human
Method in brief: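 Patients with advanced solid tumours received oral test compound once daily. FDG-PET/CT scans were taken at baseline and 1-4 h after dosing on days 22 and 55. Scans were centrally assessed by EORTC criteria, with SUVmax change as the measure. PIK3CA hotspot mutations in archival FFPE tumour DNA were typed by DxS allele-specific PCR, qRT-PCR or Sanger sequencing.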

For `Cc1c(CN2CCN(C(=O)[C@H](C)O)CC2)sc2c(N3CCOCC3)nc(-c3cnc(N)nc3)nc12` [apitolisib], the “Median time on study” value (advanced solid tumors; 40 mg 28/28) was 2.9 months, the “stable disease with tumor regression” value (advanced solid tumors; 40 mg 28/28) was 20 patients and the “time on study, range” value (advanced solid tumors; 40 mg 28/28) was 1-21.2 months. For the same molecule, the PRs (advanced solid tumors; 40 mg 28/28, 49 RECIST evaluable patients) was “Five”, the “PD as best radiological response” value (advanced solid tumors; 14 evaluable patients with PIK3CA mutations, 40 mg 28/28) was 3 and the “PRs as best radiological response” value (advanced solid tumors; 14 evaluable patients with PIK3CA mutations, 40 mg 28/28, 1 confirmed) was 3. The “PR rate in MPM patients” value (advanced solid tumors; MPM) was 12%, the “Median time on study” value (advanced solid tumors; MPM, 30 mg 28/28) was 4 months and the “time on study, range” value (advanced solid tumors; MPM, 30 mg 28/28) was 0.5-38.9 months. The “patients on study for more than 6 months” value (advanced solid tumors; MPM, 30 mg 28/28 (8 patients)) was 30%, the partial response rate (advanced solid tumors; RP2D 40 mg QD) was 10.2% and the “dose from which anti-tumor activity was apparent” value (advanced solid tumors; in vivo) was 8 mg. The “response rate with enrichment for PIK3CA mutations” value (advanced solid tumors; in vivo) was 18.8%, the “single agent response rate” value (advanced solid tumors; in vivo) was 10-19% and the time on apitolisib (advanced solid tumors; one patient, metastatic clear cell ovarian cancer, 40 mg 28/28) was 282 days. The “maximal tumor shrinkage, change from baseline” value (advanced solid tumors; one patient, metastatic clear cell ovarian cancer, E545K PIK3CA, 40 mg 28/28) was −48.3%, the “patients continuing on study for over 12 months” value (advanced solid tumors; stage 1 (3 patients)) was 5% and the “partial responses (PR)” value (advanced solid tumors; stage 1, among 56 patients) was 4. The confirmed responses (advanced solid tumors; stage 1, 32 mg QD 21/28 and 50 mg QD 21/28) was 2, the Ki (mTOR kinase) was 17.3 nM and the half-life ([1]; mean terminal elimination half-life, patients) was 11.3 h. For the same molecule, the half-life ([1]; terminal elimination half-life, range, patients) was 3.26 to 45.4 h, the “time of peak mean plasma concentration after dose” value ([1]; oral, patients) was 1 to 2 h and the “impact of PPI on apitolisib PK” value ([1]; rabeprazole 20 mg daily for 5 days, 6 patients) was “no significant impact”. For the same molecule, the accumulation ([1]; repeated QD doses) was “less than 1.2”, the drug solubility [2] was “pH-dependent drug solubility” and the “sustained pAKT inhibition” value ([3]; 40 mg 28/28) was > 90%. For the same molecule, the “doses with target modulation” value ([3]; in vivo) was ≥ 16 mg, the “suppression of phosphorylated serine-473 AKT levels” value ([3]; platelet-rich plasma, within 4 hours, MTD 50 mg) was ≥ 90% and the Tumor growth inhibition [4] was “Tumor growth inhibition has been demonstrated”. For the same molecule, the “patients with PIK3CA mutations with more than 25% mean decrease in SUVmax” value ([5]; 40 mg QD) was 9/12, the “patients with decrease in FDG-PET uptake of >25%” value ([5]; 40 mg QD (21/32)) was 66% and the “PIK3CA mutation patients with FDG-PET response” value ([5]; all dose cohorts (10 out of 14)) was 71%.

Source: paper PMC4876928 (Clinical cancer research : an official journal of the …, 2016)
